Measurements taken from ChEMBL document CHEMBL4130366, “Design, synthesis and antiproliferative activity of thiazolo[5,4-d]pyrimidine derivatives through the atom replacement strategy” (Eur J Med Chem, 2017).
pIC50: −log10 of the molar value. Activity calls are given as the source filed them. The calls are words filed in the database; no cut-off is given here.

Experiments:
MGC-803 = assay: Antiproliferative activity against human MGC803 cells after 72 hrs by MTT assay; type: functional, cell-based; details: MGC-803, 72 h
Method in brief: (§1)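 Cells in exponential growth plated at 3,000 per well, left 24 h, then medium replaced with fresh medium carrying a range of compound concentrations; 72 h exposure, MTT read at 570 nm.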

ECa-109 cell line = assay: Antiproliferative activity against human EC109 cells after 72 hrs by MTT assay; type: functional, cell-based; details: ECa-109, 72 h; method in brief: as §1
MCF7 = assay: Antiproliferative activity against human MCF7 cells after 72 hrs by MTT assay; type: functional, cell-based; details: MCF7, 72 h; method in brief: as §1
HGC-27 [1] = assay: Antiproliferative activity against human HGC27 cells after 72 hrs by MTT assay; type: functional, cell-based; details: HGC-27, 72 h; method in brief: as §1
[2] = Selectivity index, ratio of IC50 for human GES-1 cells to IC50 for human HGC27 cells; type: toxicity; details: GES-1 cells and HGC27 cells, read-out: Ratio IC50
Method in brief: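 GES-1 normal gastric epithelial cells and HGC-27 tested by the same MTT protocol (3,000 cells/well, 24 h attachment, 72 h exposure, 570 nm). SI calculated as IC50(GES-1)/IC50(HGC-27). IC50s are means ± SD of three independent experiments.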

GES1 = assay: Cytotoxicity against human GES-1 cells assessed as reduction in cell viability after 72 hrs by MTT assay; type: cell-based; details: GES1, 72 h
Method in brief: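 Normal human gastric epithelial cells in exponential growth seeded at 3,000 cells/well, allowed 24 h, then medium replaced with fresh medium containing a range of compound concentrations. Exposure 72 h, then MTT, viability read at 570 nm.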

HGC-27 [3] = assay: Induction of apoptosis in human HGC27 cells assessed as cell rounding at 2 to 5 uM after 24 hrs by Hoechst 33258 staining-based fluorescence microscopy; type: functional
Method in brief: (§2)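 HGC-27 at 2×10⁵/well attached overnight, exposed to compound at several concentrations for 24 h, then stained with Hoechst 33258 for 30 min in the dark. Morphology scored by fluorescence microscopy.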

HGC-27 [4] = assay: Induction of apoptosis in human HGC27 cells assessed as decrease in Bcl2 expression up to 5 uM after 24 hrs by Western blot analysis; type: functional, cell-based
Method in brief: (§3)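 HGC-27 exposed to compound at several concentrations for 24 h, lysed in RIPA with protease inhibitors for 30 min, spun at 12,000 rpm for 10 min at 4 °C. Protein measured by BCA, run on SDS-PAGE, transferred to nitrocellulose. Blocked with 5% skim milk for 2 h, primary antibodies overnight at 4 °C, secondary 1:5000 for 2 h, ECL detection.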

HGC-27 [5] = assay: Induction of apoptosis in human HGC27 cells assessed as apoptotic cells at 5 uM after 24 hrs by Annexin-V-FITC/propidium iodide-double staining based flow cytometry (reference value: 1.8%); type: functional
HGC-27 [6] = assay: Induction of apoptosis in human HGC27 cells assessed as increase in Bax expression after 24 hrs by Western blot analysis; type: functional, cell-based; method in brief: as §3
HGC-27 [7] = assay: Induction of apoptosis in human HGC27 cells assessed as increase in cleaved caspase 3 expression after 24 hrs by Western blot analysis; type: functional, cell-based; method in brief: as §3
HGC-27 [8] = assay: Induction of apoptosis in human HGC27 cells assessed as increase in cleaved caspase 9 expression after 24 hrs by Western blot analysis; type: functional, cell-based; method in brief: as §3
HGC-27 [9] = assay: Induction of apoptosis in human HGC27 cells assessed as apoptotic cells at 2 uM after 24 hrs by Annexin-V-FITC/propidium iodide-double staining based flow cytometry (reference value: 1.8%); type: functional
HGC-27 [10] = assay: Induction of apoptosis in human HGC27 cells assessed as chromatin shrinkage at 2 to 5 uM after 24 hrs by Hoechst 33258 staining-based fluorescence microscopy; type: functional, cell-based; method in brief: as §2
HGC-27 [11] = assay: Induction of apoptosis in human HGC27 cells assessed as apoptotic cells at 1 uM after 24 hrs by Annexin-V-FITC/propidium iodide-double staining based flow cytometry (reference value: 1.8%); type: functional
HGC-27 [12] = assay: Antimigratory activity in human HGC27 cells after 48 hrs by wound healing assay; type: functional, cell-based
Method in brief: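 HGC-27 grown in 24-well plates, monolayer scratched with a 10 µL pipette tip, then exposed to compound at several concentrations. Wound closure photographed by inverted microscope after the incubation times stated.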

HGC-27 [13] = assay: Induction of apoptosis in human HGC27 cells assessed as formation of apoptotic bodies at 2 to 5 uM after 24 hrs by Hoechst 33258 staining-based fluorescence microscopy; type: functional, cell-based; method in brief: as §2
HGC-27 [14] = assay: Inhibition of colony formation in human HGC27 cells at 4 uM after 9 days by crystal violet staining based assay; type: functional; details: HGC-27, 216 h
Method in brief: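 HGC-27 seeded at 1000 cells/well, 24 h, then fresh medium with compound for 9 days. PBS washes, 4% paraformaldehyde fixation, 0.1% crystal violet stain. Colonies (>10 cells) counted from images. Inhibition rate = (1 − treated count/control count) × 100%. Triplicate.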

HGC-27 [15] = assay: Induction of apoptosis in human HGC27 cells after 24 hrs by Annexin-V-FITC/propidium iodide-double staining based flow cytometry; type: functional, cell-based

Row | Compound | pIC50 (MGC-803) | pIC50 (ECa-109 cell line) | pIC50 (MCF7) | pIC50 (HGC-27 [1]) | also measured
1 | CCCSc1nc(Sc2nncs2)c2nc(Nc3cccc4ccccc34)sc2n1 | < 4.19 | < 4.19 | < 4.19 | 4.64 | –
2 | CCCSc1nc(Sc2nnnn2CCN(C)C)c2nc(Nc3ccccc3)sc2n1 | 4.73 | < 4.19 | 4.84 | 5.19 | –
3 | CCCSc1nc(Sc2nccn2C)c2nc(Nc3ccccc3)sc2n1 | 4.52 | < 4.19 | < 4.19 | 5.39 | –
4 | CCCSc1nc(Sc2ccc(C)cc2)c2nc(Nc3ccccn3)sc2n1 | < 4.19 | < 4.19 | 4.47 | 5.14 | –
5 | Cc1ccc(Sc2nc(SCc3ccccc3)nc3sc(Nc4ccccc4)nc23)cc1 | 4.91 | 5.57 | 5.07 | 5.91 | selectivity ratio [2]: 24.1; pIC50 (GES1): 4.53; Activity (HGC-27 [3]): Active; Activity (HGC-27 [4]): Active; Activity (HGC-27 [5]): 67.9%; Activity (HGC-27 [6]): Dose-dependent effect; Activity (HGC-27 [7]): Dose-dependent effect; Activity (HGC-27 [8]): Dose-dependent effect; Activity (HGC-27 [9]): 31.8%; Activity (HGC-27 [10]): Active; Activity (HGC-27 [11]): 10.01%; Activity (HGC-27 [12]): Dose-dependent effect; Activity (HGC-27 [13]): Active; inhibition at 4 µM (HGC-27 [14]): 79%; Activity (HGC-27 [15]): Dose-dependent effect
6 | CCCSc1nc(Sc2ncccn2)c2nc(Nc3ccccc3)sc2n1 | 5.01 | 4.30 | 4.88 | 5.02 | –
7 | CCCSc1nc(Sc2ccc(C)cc2)c2nc(Nc3cccc4ccccc34)sc2n1 | 4.34 | < 4.19 | < 4.19 | < 4.19 | –
8 | CCCSc1nc(Sc2ccc(C)cc2)c2nc(Nc3ccccc3)sc2n1 | 5.33 | 4.60 | < 4.19 | 5.33 | –
9 | CCCSc1nc(Sc2nc3ccccc3s2)c2nc(Nc3ccccc3)sc2n1 | 4.85 | 4.61 | < 4.19 | 4.91 | –
10 | CCCSc1nc(Sc2nncs2)c2nc(Nc3ccccc3)sc2n1 | 4.97 | < 4.19 | 5.07 | 5.29 | –
11 | O=c1[nH]cc(F)c(=O)[nH]1 [FLUOROURACIL] | – | 5.30 | 5.14 | 4.96 | pIC50 (GES1): 5.07
12 | CCCSc1nc(Sc2nccs2)c2nc(Nc3ccccc3)sc2n1 | 4.63 | < 4.19 | < 4.19 | 5.66 | –
13 | CCCSc1nc(Sc2nnc(N)s2)c2nc(Nc3ccccc3)sc2n1 | 4.89 | < 4.19 | < 4.19 | < 4.19 | –
14 | CCCSc1nc(Sc2ccc(Cl)cc2)c2nc(Nc3ccccc3)sc2n1 | 5.03 | 4.71 | 4.35 | 5.05 | –
15 | CCCSc1nc(Sc2nncs2)c2nc(Nc3ccccn3)sc2n1 | 4.99 | < 4.19 | 4.94 | 4.74 | –
16 | CCCSc1nc(Sc2ccc(C)cc2)c2nc(Nc3cc(OC)c(OC)c(OC)c3)sc2n1 | < 4.19 | 4.62 | < 4.19 | 5.22 | –
17 | CCCSc1nc(Sc2ncccn2)c2nc(Nc3ccccn3)sc2n1 | 4.95 | < 4.19 | < 4.19 | 4.91 | –
18 | c1ccc(CSc2nc(Sc3nncs3)c3nc(Nc4ccccc4)sc3n2)cc1 | < 4.19 | 4.98 | 4.41 | 4.72 | –
